Our source for the Activity, inhibition and IC50 values is ChEMBL document CHEMBL1795294, “Modulation of the activity of histone acetyltransferases by long chain alkylidenemalonates (LoCAMs)” (Bioorg Med Chem, 2011).

The source made the active and inactive calls. The rule behind the calls is not given here.

Data set [1] concerns U-937. As to the kind of experiment: Cell cycle arrest in human U937 cells assessed as accumulation at S phase at 25 uM after 30 hrs using propidium iodide staining by flow cytometry. The data set is classed as functional, cell-based. Summed up: (§1)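 U937 cells kept at 200,000 cells/mL, 37 °C, 5% CO2, treated 30 h at 50 or 25 µM. Phase distribution by flow cytometry. Three independent experiments, mean ± SD.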

Data set [2] deals with Histone acetyltransferase KAT2B (Homo sapiens) (UniProt Q92831). Briefly: Inhibition of human recombinant KAT2B using histone H4 peptide as substrate at 50 uM after 2 hrs. The method, boiled down: (§2)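 Human PCAF (200 ng) in KAT buffer with 10 µg histone H4 peptide (aa 2–24), 20 µM acetyl-CoA with 0.5 µCi/mL [3H]-acetyl-CoA, and compound at 50 µM final, 2 h at 37 °C. Spotted on P81 paper in triplicate, washed with TCA then acetone, scintillation counted. Activity given as % of untreated control (100%).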

The subject of data set [3] is U-937. As to the kind of experiment: Induction of apoptosis in human U937 cells at 25 uM after 30 hrs using annexin V/propidium iodide double-staining by FACS analysis. The data set is classed as functional, cell-based. Summed up:
(§3)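 U937 cells at 200,000 cells/mL, 37 °C, 5% CO2, exposed 30 h at 50 or 25 µM. Dose–response runs used 5–200 µM, with IC50 taken as the concentration giving 50% apoptosis. Annexin V/propidium iodide double staining, apoptotic subpopulations counted by FACS. Three independent experiments, mean ± SD.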
For orientation: Flow cytometry measures light scatter and fluorescence of single cells or particles in a stream.

For data set [4], the system named is U-937. As to the kind of experiment: Induction of granulocytic differentiation in human U937 after […] using propidium iodide staining by FACS analysis. It is filed as functional, cell-based.
The target of data set [5] is Histone deacetylase (Homo sapiens) (UniProt Q13547+O15379+Q9UBN7+Q92769+Q9UQL6+Q8WUI4+Q9BY41+Q96DB2+P56524+Q9UKV0+Q969S8). Briefly: Inhibition of HDAC in human U937 cells at 50 uM after 15 mins by Western blotting. The data set is classed as cell-based. The following applies: U-937. Background: In western blotting, separated proteins are transferred to a membrane and probed.

Another data set concerns MCF7. Briefly: Inhibition of histone acetyltransferase in human MCF7 cells assessed as increase of alpha-tubulin acetylation level at 15 and 30 uM after 15 mins by Western blotting.
Data set [6] has as its target CREB-binding protein (Homo sapiens) (UniProt Q92793). Briefly: Inhibition of human recombinant KAT3A expressed in Escherichia coli BL21 using histone H4 peptide as substrate at 50 uM after 2 hrs relative to control. The method, boiled down: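 Recombinant CBP fragment (aa 1098–1877) from E. coli BL21, affinity purified. Spotted on P81 paper in triplicate, washed with TCA/acetone, scintillation DPM compared with negative control, expressed as %.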

For data set [7], the system named is U-937. As to the kind of experiment: Inhibition of histone acetyltransferase in human U937 cells assessed as increase of histone H3 acetylation level at 50 uM after 15 mins by Western blotting. It is filed as cell-based. Summed up:
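U937 cells treated at 50 µM. Histones prepared by Triton extraction buffer lysis, then overnight 0.2 M HCl extraction at 4 °C, Bradford quantitation. Immunoblot with pan-acetyl-H3 antibody (1:1000), Ponceau Red staining as loading check.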

Data set [8] deals with Histone acetyltransferase p300 (Homo sapiens) (UniProt Q09472). As to the kind of experiment: Binding affinity to His6-tagged immobilized human KAT3B catalytic domain expressed in Sf9 cells by surface plasmon resonance assay.
Data set [9] concerns U-937. As to the kind of experiment: Cell cycle arrest in human U937 cells assessed as accumulation at S phase at 50 uM after 30 hrs using propidium iodide staining by flow cytometry. The data set is classed as functional, cell-based. Summed up:
as §1

The test system of data set [10] is U-937. Briefly: Inhibition of histone acetyltransferase in human U937 cells assessed as inhibition of acetylation of histone H4 at K5 at 50 uM after 24 hrs by Western blotting. It is filed as cell-based. The method, boiled down:
(§4)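 U937 cells treated 24 h at 50 µM. Acid-extracted histones (Triton buffer lysis, then 0.2 M HCl overnight at 4 °C) immunoblotted with site-specific antibodies (H3K9/K14/K18/K56ac, H4K5/K8/K16ac, pan-acetyl H4; 1:1000). Loading checked by Ponceau Red staining, or by histone H1 for pan-acetyl H4.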

The test system of data set [11] is U-937. Briefly: Inhibition of histone acetyltransferase in human U937 cells assessed as inhibition of acetylation of histone H3 at K56 at 50 uM after 24 hrs by Western blotting. It is filed as cell-based. The method, boiled down: as §4
The test system of data set [12] is U-937. Briefly: Inhibition of histone acetyltransferase in human U937 cells assessed as inhibition of acetylation of histone H3 at K18 at 50 uM after 24 hrs by Western blotting. It is filed as cell-based. The method, boiled down: as §4
Another data set has as its target Albumin (Bos taurus, UniProt P02769). As to the kind of experiment: Binding affinity to bovine serum albumin by surface plasmon resonance assay. The following applies: cattle. On the technique in general: In SPR one partner is held on a chip, and binding of the other changes the refractive index at the surface.
Data set [13] relates to U-937. As to the kind of experiment: Inhibition of histone acetyltransferase in human U937 cells assessed as inhibition of acetylation of histone H3 at K14 at 50 uM after 24 hrs by Western blotting. The data set is classed as cell-based. Summed up:
as §4

Data set [14] has as its system U-937. Briefly: Inhibition of histone acetyltransferase in human U937 cells assessed as inhibition of acetylation of histone H3 at K9 at 50 uM after 24 hrs by Western blotting. The data set is classed as cell-based. The method, boiled down:
as §4

The test system of data set [15] is U-937. Briefly: Inhibition of histone acetyltransferase in human U937 cells assessed as inhibition of acetylation of histone H4 at K8 at 50 uM after 24 hrs by Western blotting. The data set is classed as cell-based. Summed up: as §4
The subject of data set [16] is U-937. As to the kind of experiment: Induction of apoptosis in human U937 cells at 50 uM after 30 hrs using annexin V/propidium iodide double-staining by FACS analysis. The data set is classed as functional. The method, boiled down: as §3
For data set [17], the target named is Histone acetyltransferase p300 (Homo sapiens) (UniProt Q09472). Briefly: Binding affinity to immobilized His6-tagged human full-length KAT3B expressed in Sf9 cells by surface plasmon resonance assay.
Data set [18] relates to U-937. Briefly: Induction of apoptosis in human U937 cells after 30 hrs using annexin V/propidium iodide double-staining by FACS analysis. The data set is classed as functional, cell-based. As to conditions: U-937, 30 h. Summed up: as §3
Data set [19] concerns U-937. Briefly: Inhibition of histone acetyltransferase in human U937 cells assessed as inhibition of acetylation of histone H4 at K16 at 50 uM after 24 hrs by Western blotting. The data set is classed as cell-based. Summed up: as §4
Data set [20] deals with Histone acetyltransferase KAT2B (Homo sapiens) (UniProt Q92831). As to the kind of experiment: Increase of human recombinant KAT2B acetylation activity using histone H4 peptide as substrate at 50 uM after 2 hrs. Summed up:
as §2

Usually inhibition stands for the percentage by which the read-out fell short of the control. For orientation: IC50 means the concentration needed to halve the response being measured.

CREB-binding protein (Homo sapiens), sequence (Q92793 2-2442 limits assumed): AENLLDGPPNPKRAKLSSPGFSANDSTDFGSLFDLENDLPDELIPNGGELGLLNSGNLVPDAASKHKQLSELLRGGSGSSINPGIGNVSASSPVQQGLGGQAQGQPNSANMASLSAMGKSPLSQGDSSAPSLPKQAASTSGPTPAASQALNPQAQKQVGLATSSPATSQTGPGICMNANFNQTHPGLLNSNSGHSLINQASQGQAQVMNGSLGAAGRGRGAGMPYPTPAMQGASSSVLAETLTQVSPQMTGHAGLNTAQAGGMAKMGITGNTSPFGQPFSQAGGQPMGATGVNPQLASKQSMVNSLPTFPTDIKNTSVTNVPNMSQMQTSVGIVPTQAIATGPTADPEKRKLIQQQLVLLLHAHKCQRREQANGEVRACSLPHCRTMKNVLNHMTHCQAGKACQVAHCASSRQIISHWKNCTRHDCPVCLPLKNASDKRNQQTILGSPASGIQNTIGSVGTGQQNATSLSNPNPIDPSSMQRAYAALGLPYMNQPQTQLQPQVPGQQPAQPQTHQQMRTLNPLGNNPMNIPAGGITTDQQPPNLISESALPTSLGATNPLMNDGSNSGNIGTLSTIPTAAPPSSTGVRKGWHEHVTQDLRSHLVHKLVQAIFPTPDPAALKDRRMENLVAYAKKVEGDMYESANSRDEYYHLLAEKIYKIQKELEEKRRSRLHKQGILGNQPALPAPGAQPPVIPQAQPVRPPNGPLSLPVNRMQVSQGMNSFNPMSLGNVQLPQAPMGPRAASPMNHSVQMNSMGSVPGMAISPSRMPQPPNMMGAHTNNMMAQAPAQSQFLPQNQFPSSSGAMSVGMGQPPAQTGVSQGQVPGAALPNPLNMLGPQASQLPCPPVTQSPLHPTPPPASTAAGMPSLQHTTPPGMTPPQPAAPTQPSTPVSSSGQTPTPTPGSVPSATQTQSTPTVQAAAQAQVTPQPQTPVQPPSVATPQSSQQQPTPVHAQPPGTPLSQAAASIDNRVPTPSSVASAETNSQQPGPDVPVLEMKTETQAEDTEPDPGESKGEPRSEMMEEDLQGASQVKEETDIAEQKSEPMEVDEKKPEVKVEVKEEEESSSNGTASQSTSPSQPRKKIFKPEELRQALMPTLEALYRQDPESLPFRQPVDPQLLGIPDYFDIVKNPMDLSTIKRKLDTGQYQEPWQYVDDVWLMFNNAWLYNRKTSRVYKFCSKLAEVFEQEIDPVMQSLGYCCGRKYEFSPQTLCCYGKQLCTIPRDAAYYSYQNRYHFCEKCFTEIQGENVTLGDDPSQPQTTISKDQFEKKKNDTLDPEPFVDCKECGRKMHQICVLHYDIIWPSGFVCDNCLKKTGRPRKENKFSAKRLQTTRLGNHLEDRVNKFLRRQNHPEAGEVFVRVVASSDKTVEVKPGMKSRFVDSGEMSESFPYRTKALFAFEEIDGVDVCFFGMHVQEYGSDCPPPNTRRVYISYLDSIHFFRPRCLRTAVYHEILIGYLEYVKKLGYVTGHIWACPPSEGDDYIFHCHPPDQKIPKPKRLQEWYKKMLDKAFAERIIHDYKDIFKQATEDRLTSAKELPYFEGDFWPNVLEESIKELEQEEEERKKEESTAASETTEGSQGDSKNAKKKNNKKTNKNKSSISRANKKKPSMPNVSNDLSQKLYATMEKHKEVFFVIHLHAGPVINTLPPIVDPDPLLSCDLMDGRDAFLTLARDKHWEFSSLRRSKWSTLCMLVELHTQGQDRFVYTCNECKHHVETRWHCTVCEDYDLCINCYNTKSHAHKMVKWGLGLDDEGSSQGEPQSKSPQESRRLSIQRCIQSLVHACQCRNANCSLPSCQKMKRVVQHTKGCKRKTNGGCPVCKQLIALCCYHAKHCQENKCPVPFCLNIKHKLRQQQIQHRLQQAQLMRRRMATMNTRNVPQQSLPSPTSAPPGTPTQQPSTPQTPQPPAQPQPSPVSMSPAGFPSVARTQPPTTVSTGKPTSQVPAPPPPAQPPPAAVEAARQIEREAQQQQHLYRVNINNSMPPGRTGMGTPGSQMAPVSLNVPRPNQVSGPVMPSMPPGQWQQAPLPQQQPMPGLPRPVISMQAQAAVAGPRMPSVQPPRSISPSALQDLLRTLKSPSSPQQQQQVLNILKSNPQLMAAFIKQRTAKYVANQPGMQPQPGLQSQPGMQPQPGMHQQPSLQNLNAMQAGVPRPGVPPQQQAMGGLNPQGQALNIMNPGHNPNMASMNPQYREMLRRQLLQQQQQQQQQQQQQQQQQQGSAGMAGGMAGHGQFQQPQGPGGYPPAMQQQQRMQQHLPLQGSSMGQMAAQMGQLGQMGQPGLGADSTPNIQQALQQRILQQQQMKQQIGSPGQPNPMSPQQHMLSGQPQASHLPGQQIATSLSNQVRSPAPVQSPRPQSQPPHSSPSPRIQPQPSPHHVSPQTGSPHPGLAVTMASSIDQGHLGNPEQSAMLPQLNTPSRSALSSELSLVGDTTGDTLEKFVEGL
Histone acetyltransferase p300 (Homo sapiens), sequence (Q09472 whole entry, the tested form may be a part): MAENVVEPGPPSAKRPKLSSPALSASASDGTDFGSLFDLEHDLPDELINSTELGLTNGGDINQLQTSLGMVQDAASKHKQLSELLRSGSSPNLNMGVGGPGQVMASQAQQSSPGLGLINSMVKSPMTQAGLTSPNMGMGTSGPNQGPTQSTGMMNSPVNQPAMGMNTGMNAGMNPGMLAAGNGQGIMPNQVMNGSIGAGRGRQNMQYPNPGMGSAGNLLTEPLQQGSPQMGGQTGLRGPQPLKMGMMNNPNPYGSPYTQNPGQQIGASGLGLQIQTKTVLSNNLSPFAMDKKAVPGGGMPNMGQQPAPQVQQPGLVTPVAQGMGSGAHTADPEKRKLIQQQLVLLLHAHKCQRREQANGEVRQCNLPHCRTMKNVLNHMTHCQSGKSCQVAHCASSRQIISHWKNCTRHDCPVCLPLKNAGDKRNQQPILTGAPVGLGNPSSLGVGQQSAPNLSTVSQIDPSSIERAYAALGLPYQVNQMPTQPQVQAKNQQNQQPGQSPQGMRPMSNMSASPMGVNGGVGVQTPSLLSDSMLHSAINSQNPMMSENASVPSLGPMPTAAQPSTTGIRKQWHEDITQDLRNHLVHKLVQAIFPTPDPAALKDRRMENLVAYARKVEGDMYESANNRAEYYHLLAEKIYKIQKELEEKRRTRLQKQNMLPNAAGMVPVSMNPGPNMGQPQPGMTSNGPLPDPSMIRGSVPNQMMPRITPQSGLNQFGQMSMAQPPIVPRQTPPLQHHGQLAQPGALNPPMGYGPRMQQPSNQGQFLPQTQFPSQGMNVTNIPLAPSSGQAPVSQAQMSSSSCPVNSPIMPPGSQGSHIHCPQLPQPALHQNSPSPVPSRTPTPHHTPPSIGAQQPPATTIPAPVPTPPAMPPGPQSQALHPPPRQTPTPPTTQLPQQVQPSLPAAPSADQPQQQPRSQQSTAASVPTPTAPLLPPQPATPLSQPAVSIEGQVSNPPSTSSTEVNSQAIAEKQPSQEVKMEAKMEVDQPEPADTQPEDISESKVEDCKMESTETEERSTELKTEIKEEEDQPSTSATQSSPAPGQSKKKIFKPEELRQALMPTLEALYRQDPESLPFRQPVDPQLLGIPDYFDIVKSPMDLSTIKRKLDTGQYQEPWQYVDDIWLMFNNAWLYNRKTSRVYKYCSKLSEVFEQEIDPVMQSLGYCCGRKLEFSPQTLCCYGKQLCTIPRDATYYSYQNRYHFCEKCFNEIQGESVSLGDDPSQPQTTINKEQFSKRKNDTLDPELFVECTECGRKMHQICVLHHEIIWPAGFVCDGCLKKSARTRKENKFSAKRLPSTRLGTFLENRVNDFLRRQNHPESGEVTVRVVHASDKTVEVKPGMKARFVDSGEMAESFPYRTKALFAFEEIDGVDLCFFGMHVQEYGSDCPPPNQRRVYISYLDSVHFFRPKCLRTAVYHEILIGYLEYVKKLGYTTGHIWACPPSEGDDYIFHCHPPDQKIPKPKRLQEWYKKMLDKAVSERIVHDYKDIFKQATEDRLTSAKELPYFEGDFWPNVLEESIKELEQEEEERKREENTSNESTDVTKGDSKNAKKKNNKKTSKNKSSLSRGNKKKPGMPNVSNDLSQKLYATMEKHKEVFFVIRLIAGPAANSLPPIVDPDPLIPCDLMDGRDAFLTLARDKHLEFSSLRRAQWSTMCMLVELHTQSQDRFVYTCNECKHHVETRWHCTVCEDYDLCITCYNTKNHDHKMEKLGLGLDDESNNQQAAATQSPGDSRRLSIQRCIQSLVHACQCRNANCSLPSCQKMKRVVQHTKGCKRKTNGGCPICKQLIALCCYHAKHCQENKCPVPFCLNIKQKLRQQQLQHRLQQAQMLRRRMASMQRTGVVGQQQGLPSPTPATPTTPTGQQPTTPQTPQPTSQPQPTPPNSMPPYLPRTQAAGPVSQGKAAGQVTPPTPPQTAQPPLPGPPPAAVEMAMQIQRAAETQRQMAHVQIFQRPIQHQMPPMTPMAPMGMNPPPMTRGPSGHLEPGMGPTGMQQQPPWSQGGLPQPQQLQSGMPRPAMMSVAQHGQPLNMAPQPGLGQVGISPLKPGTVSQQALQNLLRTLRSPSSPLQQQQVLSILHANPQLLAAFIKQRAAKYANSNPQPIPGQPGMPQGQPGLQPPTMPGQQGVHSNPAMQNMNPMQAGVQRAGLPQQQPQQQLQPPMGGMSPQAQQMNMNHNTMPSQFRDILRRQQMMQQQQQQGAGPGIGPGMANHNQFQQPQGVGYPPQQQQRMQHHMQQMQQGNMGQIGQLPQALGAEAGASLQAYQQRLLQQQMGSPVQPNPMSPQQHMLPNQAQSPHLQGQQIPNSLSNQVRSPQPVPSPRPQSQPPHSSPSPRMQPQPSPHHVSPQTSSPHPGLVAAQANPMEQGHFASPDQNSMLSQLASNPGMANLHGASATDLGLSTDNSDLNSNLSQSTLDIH

In the case of `CCCCCCCCCCCCCC(C(=O)OCC)C(=O)OCC`, the outcome in the data set with U-937 [1], with U-937 [3] and in the data set on U-937 [4] was inactive. The inhibition result in [2] and in data set [6] was “Active” throughout. Moreover, the inhibition result (in data set [5]; with MCF7; in the data set on U-937 [7]) was “inactive” in each case.

As to `CCCCCCCCCCCCCCCC(C(=O)OCC)C(=O)OCC`, the result in the data set with U-937 [1], in the data set on U-937 [3] and with U-937 [4] was inactive. Moreover, the inhibition result (in [5]; in the data set on MCF7; in the data set on U-937 [7]) was “inactive” each time. In addition, the inhibition result in [6] is “Active”.

With `C=CC/C=C\C/C=C\CCCCCCCc1cccc(O)c1C(=O)O`, the inhibition in data set [6] was 62%.

On to `CCCCCCCCCCC=C(C(=O)OCC)C(=O)OCC`, for which the inhibition entry (in data set [2]; in the data set with U-937 [10]; in the data set with U-937 [11]; in the data set on U-937 [12]; in the data set on U-937 [13]; in data set [6]) was “Active” each time. Further, the inhibition result in the data set on U-937 [14], with U-937 [7] and with U-937 [19] was “Active” in each case. In addition, the result (in data set [8]; in the data set with U-937 [4]) was inactive. The result in the data set with U-937 [9] was Active. Moreover, the inhibition entry in the data set on MCF7 and in the data set with U-937 [15] was “inactive” throughout. The Activity result on Albumin was “Not Active”; in the data set on U-937 [16], 25.4%; in data set [17], “Dose-dependent effect”. In the data set on U-937 [18], this compound displayed a half-maximal inhibitory concentration (IC50) of 156 µM.

Consider `CCCCCCCCCCCCCCCCC(O)=C(C(=O)OCC)C(=O)OCC`, for which the outcome in the data set on U-937 [1], with U-937 [3] and in the data set with U-937 [4] was inactive. Moreover, the inhibition result (in data set [5]; with MCF7; with U-937 [7]) was “inactive” each time. For the same compound, in [6], the inhibition result was “Active”.

As for `CCCCCCCCCCCCCCC(C)=C(C(=O)OCC)C(=O)OCC`, the result in the data set on U-937 [1], in the data set on U-937 [3] and in the data set on U-937 [4] was inactive. Moreover, the inhibition result (in data set [5]; in the data set with MCF7; in the data set with U-937 [7]) was “inactive” throughout. Besides, in data set [6], the inhibition result was “Active”.

On to `CCCCCCCCCCCCCC(C)=C(C(=O)OCC)C(=O)OCC`, for which the result in the data set with U-937 [1], in the data set with U-937 [3] and in the data set with U-937 [4] was inactive. Also, the inhibition entry (in [5]; in the data set with MCF7; in the data set on U-937 [7]) was “inactive” each time. Moreover, the inhibition result in data set [6] was “Active”.

For `CCCCCCCCCCCCCCC(Cl)=C(C(=O)OCC)C(=O)OCC`, the result with U-937 [1], in the data set on U-937 [3] and in the data set on U-937 [4] was inactive. In addition, the inhibition entry (in data set [5]; with MCF7; in the data set on U-937 [7]) was “inactive” each time. In addition, the inhibition entry in [6] was “Active”. The result in data set [20] was Active.

Regarding `CCCCCCCCCCCCCCC=C(C(C)=O)C(C)=O`, the inhibition result (in data set [2]; with U-937 [13]; in the data set with U-937 [14]; with U-937 [7]) was “Active” in each case. For the same compound, the outcome (in data set [8]; with U-937 [4]) was inactive. Also, the result with U-937 [9] and in the data set on U-937 [16] was Active. The inhibition entry in the data set with U-937 [10], with U-937 [11], in the data set with MCF7, in the data set with U-937 [12], with U-937 [15] and with U-937 [19] was “inactive” in each case. In addition, the Activity result is “Not Active” at Albumin and “Dose-dependent effect” in [17]. For the same compound, the inhibition in [6] was determined as 79%.

In the case of `CCCCCCCCCCCCC=C(C(=O)OCC)C(=O)OCC`, the result in the data set on U-937 [1], with U-937 [3] and in the data set with U-937 [4] was inactive. For the same compound, the inhibition result (in data set [2]; in the data set with U-937 [12]; in the data set with U-937 [14]) was “Active” throughout. Also, the inhibition result (in the data set on U-937 [10]; in the data set on U-937 [11]; with U-937 [13]; in data set [6]; with U-937 [15]; in the data set on U-937 [19]) was “inactive” in each case.

As to `CCCCCCCCCCCCCCC(O)=C(C(=O)OCC)C(=O)OCC`, the outcome in the data set on U-937 [1], with U-937 [3] and in the data set with U-937 [4] was inactive. In addition, the inhibition entry (in data set [5]; in the data set with MCF7; with U-937 [7]) was “inactive” each time. Besides, the inhibition in data set [6] was found to be 52%. In addition, the result in data set [20] was Active.

In the case of `CCCCCCCCCCCCCCC(C(=O)OCC)C(=O)OCC`, the outcome in the data set with U-937 [1], with U-937 [3] and in the data set on U-937 [4] was inactive. The inhibition entry (in [5]; with MCF7; with U-937 [7]) was “inactive” each time. The inhibition entry in data set [6] is “Active”.

`CCCCCCCCCCCCCCC(N)=C(C(=O)OCC)C(=O)OCC`: the outcome in the data set on U-937 [1], in the data set on U-937 [3] and in the data set with U-937 [4] was inactive.

For the compound `CCCCCCCCCCCCCCCC1C(=O)OC(C)(C)OC1=O`, the outcome in the data set on U-937 [1], in the data set on U-937 [3] and in the data set on U-937 [4] was inactive. For the same compound, the inhibition result in [2] and in [6] was “Active” in each case. Further, the inhibition result (in data set [5]; with MCF7; in the data set on U-937 [7]) was “inactive” in each case.

As for `CCCCCCCCCCCCCCC=C1C(=O)OC(C)(C)OC1=O`, the outcome with U-937 [1], in the data set on U-937 [3] and in the data set on U-937 [4] was inactive. The inhibition entry in [2] and in data set [6] was “Active” throughout. Besides, the inhibition entry (in data set [5]; in the data set on MCF7; in the data set with U-937 [7]) was “inactive” throughout.
